# Laboratory results published in ChEMBL document CHEMBL2150885, “Dual anticoagulant/antiplatelet persulfated small molecules” (Eur J Med Chem, 2011).
# Calls of active or inactive are those of the source. The calls are words filed in the database; no cut-off is given here.
# Tests used:
# Platelet [1] = experiment: Antiplatelet activity against thrombin receptor-activating peptide-6-induced platelet aggregation in human blood at 6.25 x 10^-4 M measured for 6 mins by multiplate electrical impedance aggregometry; type: functional, cell-based
# In short: (§1)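 Hirudin-anticoagulated (final […]) healthy-donor whole blood, used within 0.5–1 h. Compound in saline to final 6.25 × 10⁻⁴ M; saline control, acetylsalicylic acid 6.25 × 10⁻⁴ M reference. Blood mixed with saline at 37 °C for 180 s, then agonist at final TRAP-6 […], arachidonic acid 0.5 mM or ADP […]. Impedance recorded 6 min; AUC from mean of two curves, accepted if within 20%.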
# Platelet [2] = experiment: Antiplatelet activity against adenosine diphosphate-induced platelet aggregation in human blood at 6.25 x 10^-4 M measured for 6 mins by multiplate electrical impedance aggregometry; type: functional, cell-based; in short: as §1
# Plasma [3] = experiment: Anticoagulant activity in human plasma assessed as effect on APC level using CBS 42.46 as synthetic substrate; type: functional, cell-free
# In short: (§2)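 Compound in saline added to citrated human plasma. Protein C activated by a snake venom-derived activator; enzyme formed quantified by amidolytic activity on chromogenic substrate CBS 42.46. Calibration curve linear 3–150%; normal and pathological control plasmas verify accuracy. Compounds at 1 × 10⁻³ M.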
# [4] = Cytotoxicity against human A375-C5 cells at 1.5 x 10^-4 after 48 hrs; type: cell-based; details: a375-c5, 48 h
# Plasma [5] = experiment: Anticoagulant activity in human plasma assessed as effect on prothrombin level by PT clotting time with factor II deficient plasma at 1 x 10^-3 M
# Mus musculus = species on record: Mus musculus; experiment: Acute hepatic toxicity in CD1 mouse; type: organism-based; details: in vivo
# Plasma [6] = experiment: Anticoagulant activity in human plasma assessed as effect on APC level using CBS 42.46 as synthetic substrate at 1 x 10^-3 M; type: functional; in short: as §2
# MCF7 = experiment: Cytotoxicity against human ER-positive MCF7 cells at 1.5 x 10^-4 after 48 hrs; type: cell-based; details: mcf7, 48 h
# Plasma [7] = experiment: Anticoagulant activity in human plasma assessed as effect on prothrombin level by PT clotting time with factor II deficient plasma
# Platelet [8] = experiment: Antiplatelet activity against arachidonic acid-induced platelet aggregation in human blood at 6.25 x 10^-4 M measured for 6 mins by multiplate electrical impedance aggregometry; type: functional, cell-based; in short: as §1
# NCI-H460 = experiment: Cytotoxicity against human NCI-H460 cells at 1.5 x 10^-4 after 48 hrs; type: cell-based; details: nci-h460, 48 h
# [9] = Antiplatelet activity against collagen-epinephrine-activated platelet in human blood assessed as closure time at 6.25 x 10^-4 M; type: functional
# In short: (§3)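 Healthy-donor whole blood collected into hirudin (final […]), analysed within 0.5–1 h. Closure time measured in a PFA-100 under high shear through an aperture, platelets activated by a collagen-coated membrane with ADP or epinephrine.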
# [10] = target: Coagulation factor X (Homo sapiens) (UniProt P00742); experiment: Inhibition of human factor 10a using CH3SO2-D-Leu-Gly-Arg-pNA, AcOH as substrate at 1 x 10^-3 M by chromogenic substrate hydrolysis assay
# In short: (§4)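 Chromogenic hydrolysis in 50 mM Tris/HCl pH 8.3, 227 mM NaCl, 0.1% BSA, with and without bovine antithrombin III (1 U/mL final). Human factor Xa 0.5 U/mL with CBS 31.39 […], or human thrombin 0.06 U/mL with Chromozym TH […]. Absorbance at 405 nm, enzyme-free blank subtracted; initial slope vs water control gives % inhibition. Compounds at 1 × 10⁻³ M; n = 6.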
# [11] = target: Antithrombin-III (Bos taurus) (UniProt P41361); experiment: Inhibition of bovine antithrombin-3 at 1 x 10^-3 M
# [12] = Antiplatelet activity against collagen-ADP-activated platelet in human blood assessed as closure time at 6.25 x 10^-4 M; type: functional; in short: as §3
# Plasma [13] = experiment: Anticoagulant activity in human plasma assessed as concentration required to double prothrombin time; type: functional
# In short: (§5)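 Pooled citrated human plasma; compounds in water (10% DMSO for some), final 5 × 10⁻³ to 0.05 × 10⁻³ M; heparin 0.1–10 UI/mL as reference. APTT, PT and TT measured on a coagulometer with commercial kits, clotting time in s. Duplicates repeated on three days (n = 6). Concentration doubling clotting time obtained by linear regression of each concentration-response curve.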
# [14] = target: Prothrombin (Homo sapiens) (UniProt P00734); experiment: Inhibition of human thrombin using Tosyl-Gly-Pro-Arg-p-nitroaniline as substrate at 1 x 10^-3 M by chromogenic substrate hydrolysis assay; in short: as §4
# Plasma [15] = experiment: Anticoagulant activity in human plasma assessed as concentration required to double activated partial thromboplastin time; type: functional; in short: as §5
# Plasma [16] = experiment: Anticoagulant activity in human plasma assessed as concentration required to double thrombin time; type: functional; in short: as §5
# Blood [17] = experiment: Anticoagulant activity in human whole blood assessed as clotting time at 3.12 x 10'4 M by thromboelastography assay; type: functional
# In short: (§6)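 Citrated whole blood (citrate:blood 1:9) from healthy donors. Compound in saline diluted 1:16 into blood to final 3.12 × 10⁻⁴ or 6.25 × 10⁻⁴ M; saline control. Thromboelastography with intrinsic activator (InTEM); R clotting time and K clot formation time in s. Mean of three independent experiments in duplicate.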
# Blood [18] = experiment: Anticoagulant activity in human whole blood assessed as clotting formation time at 3.12 x 10'4 M by InTEM-TEG assay; type: functional; in short: as §6
# [19] = Metabolic stability of the compound in human plasma assessed as compound remaining after 3 hrs by IP-RP-HPLC analysis; type: ADME, cell-free; details: read-out: Stability
# In short: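 Compound at 25 mM final in human plasma diluted 1:1 with PBS pH 7.4, shaken at 37 °C; sampled at 0 and 180 min, three independent samples. TBA buffer (pH 8) added for ion-pairing, quenched with 4× cold acetonitrile, centrifuged, filtered, dried, redissolved in mobile phase. Quantified by ion-pairing RP-HPLC on C-18, phosphate/TBA buffer:acetonitrile 55:45, 1.0 mL/min.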
# Sequence of Coagulation factor X (Homo sapiens) (P00742 41-179 limits assumed): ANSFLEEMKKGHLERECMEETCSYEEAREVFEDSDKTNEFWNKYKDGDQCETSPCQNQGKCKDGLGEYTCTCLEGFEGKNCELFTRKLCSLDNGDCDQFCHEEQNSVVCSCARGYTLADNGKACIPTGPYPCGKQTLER
# Sequence of Coagulation factor X (Homo sapiens) (P00742 235-488 limits assumed): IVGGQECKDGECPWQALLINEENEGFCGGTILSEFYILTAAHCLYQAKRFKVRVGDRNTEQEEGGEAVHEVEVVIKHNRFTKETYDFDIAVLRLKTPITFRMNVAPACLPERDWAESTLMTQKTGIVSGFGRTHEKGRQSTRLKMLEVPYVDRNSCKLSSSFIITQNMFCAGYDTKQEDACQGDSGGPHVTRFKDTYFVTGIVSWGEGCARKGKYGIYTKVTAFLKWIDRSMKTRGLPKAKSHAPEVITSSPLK
# Sequence of Antithrombin-III (Bos taurus) (P41361 whole entry): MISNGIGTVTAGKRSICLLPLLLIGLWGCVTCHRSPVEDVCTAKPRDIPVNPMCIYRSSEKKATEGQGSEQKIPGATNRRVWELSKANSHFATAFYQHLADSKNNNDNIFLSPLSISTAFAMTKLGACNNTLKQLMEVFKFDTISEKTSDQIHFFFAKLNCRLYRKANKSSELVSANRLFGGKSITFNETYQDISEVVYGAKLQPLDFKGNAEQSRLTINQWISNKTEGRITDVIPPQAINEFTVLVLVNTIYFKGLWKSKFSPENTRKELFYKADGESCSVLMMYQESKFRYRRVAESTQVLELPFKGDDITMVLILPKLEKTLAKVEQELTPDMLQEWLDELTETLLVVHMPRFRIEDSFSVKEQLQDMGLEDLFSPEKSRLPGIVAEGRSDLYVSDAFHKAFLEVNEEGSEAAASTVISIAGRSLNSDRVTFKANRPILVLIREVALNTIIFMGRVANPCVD
SMILES,AUC (Platelet [1]),AUC (Platelet [2]),Activity (Plasma [3]),Activity [4],Activity (Plasma [5]),Activity (Plasma [6]),Activity (MCF7),Activity (Plasma [7]),AUC (Platelet [8]),Activity (NCI-H460),further results
C[C@@H]1O[C@@H](OC[C@H]2O[C@@H](Oc3c(-c4ccc(OS(=O)(=O)[O-])c(OS(=O)(=O)[O-])c4)oc4cc(OS(=O)(=O)[O-])cc(OS(=O)(=O)[O-])c4c3=O)[C@H](OS(=O)(=O)[O-])[C@@H](OS(=O)(=O)[O-])[C@@H]2OS(=O)(=O)[O-])[C@H](OS(=O)(=O)[O-])[C@H](OS(=O)(=O)[O-])[C@H]1OS(=O)(=O)[O-].[Na+].[Na+].[Na+].[Na+].[Na+].[Na+].[Na+].[Na+].[Na+].[Na+],950 AU.min,230 AU.min,Dose-dependent effect,Non-toxic,9%,28.5%,Non-toxic,Dose-dependent effect,215 AU.min,Non-toxic,Activity (Mus musculus): Non-toxic
O=S(=O)([O-])OC[C@H]1O[C@@H](Oc2cc(/C=C/c3ccc(OS(=O)(=O)[O-])cc3)cc(OS(=O)(=O)[O-])c2)[C@H](OS(=O)(=O)[O-])[C@@H](OS(=O)(=O)[O-])[C@@H]1OS(=O)(=O)[O-].[Na+].[Na+].[Na+].[Na+].[Na+].[Na+],1020 AU.min,173 AU.min,Dose-dependent effect,Non-toxic,12%,50.5%,Non-toxic,Dose-dependent effect,400 AU.min,Non-toxic,Time [9]: 273 s; inhibition [10]: inactive; inhibition [11]: inactive; Time [12]: 212 s; 2PT (Plasma [13]): 1.77 mM; Activity (Plasma [13]): Dose-dependent effect; inhibition [14]: inactive; 2aPTT (Plasma [15]): 0.146 mM; Activity (Plasma [15]): Dose-dependent effect; Activity (Plasma [16]): Dose-dependent effect; Activity (Plasma [16]; record 2): 1.95 mM; Time (Blood [17]): 447 s; Time (Blood [18]): 136 s; remaining at 3 h [19]: 95%
